Source: ChEMBL document CHEMBL4477226, “Reduction Sensitive Lipid Conjugates of Tenofovir: Synthesis, Stability, and Antiviral Activity” (J Med Chem, 2016)
Counter-ions that a name gives are not always drawn.

How the values were obtained:
[1] = tested on: Human immunodeficiency virus 1; assay: Antiviral activity against HIV1 infected in human PBMC assessed as inhibition of viral replication by measuring reverse transcriptase activity in cell supernatant preincubated with cells followed by viral infection measured after 7 days by radioactive incorporation polymerization assay; assay type: functional, organism-based
Procedure, shortened: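 HIV-infected PBMCs; antiviral activity read as reverse transcriptase in cell supernatants; EC50 is the concentration in μM that inhibits HIV-1 by 50%.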

[2] = Therapeutic index, ratio of CC50 for human PBMC to EC50 for HIV1 infected in human PBMC; assay type: toxicity; details: read-out: Ratio CC50/EC50
Procedure, shortened: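 TI is the ratio of PBMC CC50 (uninfected cells, 50% viability loss) to EC50 for 50% inhibition of HIV-1, both in μM; HIV-1 activity measured as reverse transcriptase in supernatants of infected PBMCs.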

[3] = tested on: PBMC; assay: (§1) Cytotoxicity against human PBMC assessed as reduction in cell viability by XTT assay; assay type: cell-based
Procedure, shortened: (§2)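 CC50 is the concentration in μM that reduces viability of uninfected PBMCs by 50%.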

[4] = tested on: Hepatitis B virus; assay: Antiviral activity against HBV infected in human HepG2.2.15 cells assessed as inhibition of viral DNA in cell supernatant incubated for 3 days in presence of 10% FBS followed by compound treatment in absence of 10% FBS for 3 days by qRT-PCR method; assay type: functional, organism-based; details: HepG2.2.15, 72 h
Procedure, shortened: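 HBV assay in HepG2.2.15 cells; viral DNA quantified by qPCR after 6 days of incubation.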

[5] = Therapeutic index, ratio of CC90 for human PBMC to EC90 for HIV1 infected in human PBMC; assay type: toxicity; details: read-out: TI
Procedure, shortened: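 HIV-1-infected human PBMCs; antiviral effect read as reverse transcriptase activity in culture supernatants. Toxicity measured as loss of viability in uninfected PBMCs. Index calculated as the cytotoxic concentration divided by the effective concentration at the 90% level (CC90/EC90).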

[6] = Therapeutic index, ratio of CC50 for human HepG2.2.15 cells to EC50 for HBV infected in human HepG2.2.15 cells; assay type: toxicity, cell-based; details: read-out: Ratio CC50/EC50
[7] = (§3) Cytotoxicity against human HepG2.2.15 cells assessed as reduction in cell viability after 6 days by XTT assay; assay type: cell-based, HepG2 2.2.15; details: HepG2.2.15 cells
[8] = as §1; assay type: cell-based; procedure, shortened: as §2
[9] = tested on: HepG2 2.2.15; assay: as §3; assay type: cell-based; details: hepg2 2.2.15, 144 h
[10] = Oral bioavailability in mouse; assay type: ADME, organism-based; details: in vivo
[11] = Half life in human gastric juice; assay type: ADME, tissue-based
[12] = Half life in pH 2 solution at 10^-3 M by HPLC analysis; assay type: physicochemical
[13] = Half life in RPMI 1640 culture medium at 10^-3 M by HPLC analysis; assay type: physicochemical
[14] = Half life in pH 7.4 Tris HCl buffer containing KCl at 10^-3 M by HPLC analysis; assay type: physicochemical
[15] = Half life in human serum at 10^-3 M by HPLC analysis; assay type: ADME, cell-free
[16] = Half life in pH 7.4 phosphate buffered saline at 2 mg using kimax glassware by LC-MS analysis; assay type: physicochemical
Procedure, shortened: (§4)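 Compound incubated in human serum, PBS (pH 7.4), DMEM, or carbonate/bicarbonate buffer (pH 9). Aliquots were taken at several time points over 2 h, with a final sample at 24 h, and analysed by LC-MS to follow decomposition. Half-life was derived from loss of parent over time.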

[17] = Stability in pH 9 Sodium carbonate/bicarbonate buffer at 2 mg by LC-MS analysis; assay type: physicochemical; details: in vitro; procedure, shortened: as §4
[18] = Stability in DMEM at 2 mg by LC-MS analysis; assay type: physicochemical; details: in vitro; procedure, shortened: as §4
[19] = Half life in DMEM at 2 mg using kimax glassware by LC-MS analysis; assay type: physicochemical; procedure, shortened: as §4
[20] = Half life in pH 9 Sodium carbonate/bicarbonate buffer at 2 mg using kimax glassware by LC-MS analysis; assay type: physicochemical; procedure, shortened: as §4
[21] = Half life in human plasma at 2 mg by LC-MS analysis; assay type: ADME, cell-free; procedure, shortened: as §4
[22] = Stability in pH 7.4 phosphate buffered saline assessed as lipid adsorption on glass surface using pyrex glassware measured up to 1440 mins by LC-MS analysis; assay type: physicochemical; details: buffer, pH 7.4, 24 h
[23] = Stability in pH 7.4 phosphate buffered saline assessed as lipid adsorption on glass surface using kimax glassware measured up to 1440 mins by LC-MS analysis; assay type: physicochemical; details: buffer, pH 7.4, 24 h
[24] = Stability in pH 7.4 phosphate buffered saline assessed as lipid adsorption on glass surface using silanized glassware measured up to 1440 mins by LC-MS analysis; assay type: physicochemical; details: buffer, pH 7.4, 24 h
[25] = Oral bioavailability in rat at 30 mg/kg, administered through gastric intubation by HPLC analysis; assay type: ADME, organism-based; details: in vivo
[26] = Oral bioavailability in rhesus monkey by HPLC analysis; assay type: ADME, organism-based, Macaca mulatta; details: in vivo
[27] = Half life in pH 7.4 phosphate buffered saline at 2 mg by LC-MS analysis; assay type: physicochemical; procedure, shortened: as §4

CCCCCCCCCCCCCCCCSSCCOP(=O)(CO[C@H](C)Cn1cnc2c(N)ncnc21)Nc1ccccc1 (some centres undefined)
EC50 [1]: 0.005 µM | selectivity ratio [2]: 7000 | CC50 [3]: 34.2 µM

CCCCCCCCCCCCCCCCSSCCOP(=O)(CO[C@H](C)Cn1cnc2c(N)ncnc21)OCC (some centres undefined)
EC50 [1]: 0.349 µM | selectivity ratio [2]: 104 | CC50 [3]: 36.2 µM

CC(C)OC(=O)OCOP(=O)(CO[C@H](C)Cn1cnc2c(N)ncnc21)OCOC(=O)OC(C)C [TENOFOVIR DISOPROXIL FUMARATE]
EC50 [4]: 0.34 µM | selectivity ratio [5]: 1300 | EC50 [1]: 0.0046 µM | selectivity ratio [2]: 9500 | selectivity ratio [6]: 86 to 190 | CC50 at 144 h [7]: 29.2 to 64.5 µM | CC50 [3]: 43.7 µM

CCCCCCCCCCSSCCOP(=O)(CO[C@H](C)Cn1cnc2c(N)ncnc21)OCCSSCCCCCCCCCC
EC50 [4]: > 100 µM | EC50 [1]: 0.349 µM | selectivity ratio [2]: > 287 | selectivity ratio [6]: > 1 | CC50 at 144 h [7]: > 100 µM | CC50 [8]: > 100 µM

CCCCCCCCCCCCSSCCOP(=O)(O)CO[C@H](C)Cn1cnc2c(N)ncnc21
EC50 [4]: 1.67 µM | EC50 [1]: 0.003 µM | selectivity ratio [2]: 8300 | selectivity ratio [6]: > 30 | CC50 [9]: > 50 µM | CC50 [3]: 25 µM

C[C@H](Cn1cnc2c(N)ncnc21)OCP(=O)(O)O [TENOFOVIR ANHYDROUS]
EC50 [1]: 0.319 µM | bioavailability [10]: 2% | selectivity ratio [2]: > 300 | CC50 [3]: > 100 µM

C[C@H](Cn1cnc2c(N)ncnc21)OCP(=O)(O)OCCS
EC50 [4]: 41.9 µM | CC50 [9]: > 100 µM | CC50 [3]: > 100 µM

Nc1ncnc2c1ncn2CCOCP(=O)(OCCSSCCO)OCCSSCCO
half-life [11]: > 24 h | half-life at 1000 µM [12]: > 24 h | half-life at 1000 µM [13]: > 24 h | half-life at 1000 µM [14]: > 24 h | half-life at 1000 µM [15]: < 4.98 min

CCCCCCCCCCCCCCSSCCOP(=O)(O)CO[C@H](C)Cn1cnc2c(N)ncnc21.N
half-life [16]: < 2 h | EC50 [4]: 0.444 µM | selectivity ratio [5]: 11000 | Stability [17]: Unstable | EC50 [1]: 0.0005 µM | Stability [18]: Unstable | half-life [19]: < 2 h | half-life [20]: < 2 h | selectivity ratio [2]: 28000 to 30000 | selectivity ratio [6]: > 56 | CC50 [9]: > 25 µM | t1/2 [21]: > 24 h | CC50 [3]: 14 µM

CCCCCCCCCCCCCCCCSSCCOP(=O)(CO[C@H](C)Cn1cnc2c(N)ncnc21)OCCSSCCCCCCCCCCCCCCCC
EC50 [4]: > 25 µM | EC50 [1]: 6.32 µM | selectivity ratio [2]: 4 | selectivity ratio [6]: > 1 | CC50 at 144 h [7]: > 25 µM | CC50 [8]: > 25 µM

CCCCCCCCCCCCCCCCOCCCOC[C@H]1O[C@@H](n2ccc(=O)[nH]c2=O)[C@H](F)[C@@H]1O
Stability [22]: Unstable | Stability [23]: Stable | Stability [24]: Unstable

CCCCCCCCCCCCCCCCCCSSCCOP(=O)(O)CO[C@H](C)Cn1cnc2c(N)ncnc21
EC50 [4]: 0.505 µM | EC50 [1]: 0.0006 µM | selectivity ratio [2]: 11000 | selectivity ratio [6]: > 50 | CC50 [9]: > 50 µM | CC50 [3]: 6.36 µM

CCCCCCCCCCCCCCCCSSCCOP(=O)(CO[C@H](C)Cn1cnc2c(N)ncnc21)OC (some centres undefined)
EC50 [1]: 0.026 µM | selectivity ratio [2]: 1500 | CC50 [3]: 38.2 µM

CCCCCCCCCCCCCCCCSSCCOP(=O)(CO[C@H](C)Cn1cnc2c(N)ncnc21)OCCCC (some centres undefined)
EC50 [1]: 0.19 µM | selectivity ratio [2]: 150 | CC50 [3]: 27.9 µM

CCCCCCCCCCCCCCCCSSCCOP(=O)(CO[C@H](C)Cn1cnc2c(N)ncnc21)OCC(C)(C)C (mixture of isomers)
EC50 [1]: 0.14 µM | selectivity ratio [2]: > 700 | CC50 [3]: > 100 µM

Nc1ncnc2c1ncn2CCOCP(=O)(O)O [ADEFOVIR]
bioavailability [25]: 8 to 11% | bioavailability [26]: < 1%

CCCCCCCCCCSSCCOP(=O)(O)CO[C@H](C)Cn1cnc2c(N)ncnc21
EC50 [4]: > 50 µM | EC50 [1]: 0.085 µM | selectivity ratio [2]: > 590 | selectivity ratio [6]: > 1 | CC50 [9]: > 50 µM | CC50 [3]: > 50 µM

CCCCCCCCCCCCCCCCSSCCOP(=O)(CO[C@H](C)Cn1cnc2c(N)ncnc21)OCc1ccccc1 (some centres undefined)
EC50 [1]: 0.018 µM | selectivity ratio [2]: 2300 | CC50 [3]: 41.1 µM

CCCCCCCCCCCCCCCCSSCCOP(=O)(CO[C@H](C)Cn1cnc2c(N)ncnc21)OCCCCCCCC (some centres undefined)
EC50 [1]: 0.911 µM | selectivity ratio [2]: > 50 | CC50 [8]: > 50 µM

CCCCCCCCCCCCSSCCOP(=O)(CO[C@H](C)Cn1cnc2c(N)ncnc21)OCCSSCCCCCCCCCCCC
EC50 [4]: > 100 µM | EC50 [1]: 1.18 µM | selectivity ratio [2]: > 85 | selectivity ratio [6]: > 1 | CC50 at 144 h [7]: > 100 µM | CC50 [8]: > 100 µM

C[C@H](Cn1cnc2c(N)ncnc21)OCP(=O)(O)OCCSSCCO
EC50 [4]: 11.6 µM | half-life [27]: 3.5 h | EC50 [1]: 1.61 µM | selectivity ratio [2]: > 62.1 | selectivity ratio [6]: > 8.6 | CC50 [9]: > 100 µM | t1/2 [21]: < 0.567 h | CC50 [3]: > 100 µM

CCCCCCCCCCCCCCSSCCOP(=O)(CO[C@H](C)Cn1cnc2c(N)ncnc21)OCCSSCCCCCCCCCCCCCC
EC50 [4]: > 100 µM | EC50 [1]: 0.189 µM | selectivity ratio [2]: > 529 | selectivity ratio [6]: > 1 | CC50 at 144 h [7]: > 100 µM | CC50 [8]: > 100 µM

CCCCCCCCCCCCCCCCCCSSCCOP(=O)(CO[C@H](C)Cn1cnc2c(N)ncnc21)OCCSSCCCCCCCCCCCCCCCCCC
EC50 [4]: > 25 µM | EC50 [1]: 0.331 µM | selectivity ratio [2]: > 76 | selectivity ratio [6]: > 1 | CC50 at 144 h [7]: > 25 µM | CC50 [8]: > 25 µM

CCCCCCCCCCCCCCCCOCCCOP(=O)(O)CO[C@H](C)Cn1cnc2c(N)ncnc21 [TENOFOVIR EXALIDEX]
EC50 [1]: 0.02 µM | selectivity ratio [2]: > 5000 | CC50 [3]: > 100 µM

CCCCCCCCCCCCCCCCSSCCOP(=O)(CO[C@H](C)Cn1cnc2c(N)ncnc21)OCCC (some centres undefined)
EC50 [1]: 0.216 µM | selectivity ratio [2]: 49 | CC50 [3]: 10.6 µM

CCCCCCCCCCCCCCCCSSCCOP(=O)(O)CO[C@H](C)Cn1cnc2c(N)ncnc21.N
half-life [16]: < 2 h | EC50 [4]: 0.02 µM | selectivity ratio [5]: 11000 | Stability [17]: Unstable | half-life [27]: < 0.333 h | EC50 [1]: 0.00065 µM | Stability [18]: Unstable | half-life [19]: < 2 h | half-life [20]: < 2 h | selectivity ratio [2]: 22000 | selectivity ratio [6]: 1200 to 1250 | CC50 [9]: > 25 µM | t1/2 [21]: > 24 h | CC50 [3]: 14.3 µM
